What was measured:
Assay type in all cases: functional
[1] = Cytotoxicity against human UACC257 cells at 10^-5 M after 48 hrs by SRB assay; conditions: UACC-257, 48 h, read-out: GI
[2] = test system: HOP-92; experiment: Cytotoxicity against human HOP92 cells at 10^-6 M after 48 hrs by SRB assay; conditions: HOP-92, 48 h, read-out: GI
Outline: (§1)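 Run by NCI on its 60-line human tumor cell panel, after a three-cell-line prescreen. Cells were exposed to drug for 48 h over a 5-log range: 100, 10, 1, 0.1 and 0.01 micromolar. Growth was estimated by sulforhodamine B (SRB) protein staining. Percent growth inhibition (I%) was recorded at each concentration relative to untreated control cells.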

[3] = test system: SK-MEL-2; experiment: Cytotoxicity against human SK-MEL-2 cells at 10^-6 M after 48 hrs by SRB assay; conditions: SK-MEL-2, 48 h, read-out: GI
Outline: (§2)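 Second-stage screen in the 60-cell-line human tumor panel at NCI, over a 5-log range (100, 10, 1, 0.1, 0.01 micromolar). Cells were exposed to drug for 48 h and growth was estimated with a sulforhodamine B protein stain. The value is percent growth inhibition at each concentration.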

[4] = test system: NCI-H522; experiment: Cytotoxicity against human NCI-H522 cells at 10^-5 M after 48 hrs by SRB assay; conditions: NCI-H522, 48 h, read-out: GI
Outline: (§3)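 Run in the NCI 60-cell-line screen after a three-line prescreen. Cells got a 48 h drug exposure; viability/growth was estimated with the sulforhodamine B protein assay. Growth inhibition (I%) was recorded at 100, 10, 1, 0.1 and 0.01 micromolar. Percent growth is relative to untreated control cells, and negative values indicate cell kill.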

[5] = test system: SK-MEL-28; experiment: Cytotoxicity against human SK-MEL-28 cells at 10^-5 M after 48 hrs by SRB assay; conditions: SK-MEL-28, 48 h, read-out: GI; outline: as §2
[6] = test system: BT-549; experiment: Cytotoxicity against human BT549 cells at 10^-5 M after 48 hrs by SRB assay; conditions: BT-549, 48 h, read-out: GI; outline: as §1
[7] = test system: MDA-MB-231; experiment: Cytotoxicity against human MDA-MB-231 cells at 10^-6 M after 48 hrs by SRB assay; conditions: MDA-MB-231, 48 h, read-out: GI; outline: as §3
[8] = test system: OVCAR-3; experiment: Cytotoxicity against human OVCAR3 cells at 10^-6 M after 48 hrs by SRB assay; conditions: OVCAR-3, 48 h, read-out: GI; outline: as §3
[9] = test system: KM12; experiment: Cytotoxicity against human KM12 cells at 10^-6 M after 48 hrs by SRB assay; conditions: KM12, 48 h, read-out: GI; outline: as §3
[10] = test system: U-251; experiment: Cytotoxicity against human U251 cells at 10^-5 M after 48 hrs by SRB assay; conditions: U-251, 48 h, read-out: GI
[11] = test system: NCI/ADR-RES; experiment: Cytotoxicity against human NCI/ADR-RES cells at 10^-6 M after 48 hrs by SRB assay; conditions: read-out: GI; outline: as §3
[12] = test system: SK-OV-3; experiment: Cytotoxicity against human SKOV3 cells at 10^-5 M after 48 hrs by SRB assay; conditions: SK-OV-3, 48 h, read-out: GI; outline: as §2
[13] = test system: SK-MEL-2; experiment: Cytotoxicity against human SK-MEL-2 cells at 10^-5 M after 48 hrs by SRB assay; conditions: SK-MEL-2, 48 h, read-out: GI; outline: as §2
[14] = test system: T47D; experiment: Cytotoxicity against human T47D cells at 10^-5 M after 48 hrs by SRB assay; conditions: read-out: GI
[15] = test system: NCI-H460; experiment: Cytotoxicity against human NCI-H460 cells at 10^-6 M after 48 hrs by SRB assay; conditions: NCI-H460, 48 h, read-out: GI; outline: as §3
[16] = test system: NCI-H322M; experiment: Cytotoxicity against human NCI-H322M cells at 10^-5 M after 48 hrs by SRB assay; conditions: read-out: GI; outline: as §3
[17] = test system: SF-539; experiment: Cytotoxicity against human SF539 cells at 10^-6 M after 48 hrs by SRB assay; conditions: SF-539, 48 h, read-out: GI; outline: as §2
[18] = test system: U-251; experiment: Cytotoxicity against human U251 cells at 10^-6 M after 48 hrs by SRB assay; conditions: U-251, 48 h, read-out: GI
[19] = test system: A549; experiment: Cytotoxicity against human A549 cells at 10^-5 M after 48 hrs by SRB assay; conditions: A549, 48 h, read-out: GI; outline: as §1
[20] = Cytotoxicity against human Hs578T cells at 10^-5 M after 48 hrs by SRB assay; conditions: Hs-578T, read-out: GI; outline: as §1
[21] = test system: A498; experiment: Cytotoxicity against human A498 cells at 10^-5 M after 48 hrs by SRB assay; conditions: A498, 48 h, read-out: GI; outline: as §1
[22] = test system: COLO 205; experiment: Cytotoxicity against human COLO205 cells at 10^-5 M after 48 hrs by SRB assay; conditions: COLO 205, 48 h, read-out: GI; outline: as §1
[23] = test system: SNB-19; experiment: Cytotoxicity against human SNB19 cells at 10^-5 M after 48 hrs by SRB assay; conditions: SNB-19, 48 h, read-out: GI
[24] = Cytotoxicity against human OVCAR5 cells at 10^-6 M after 48 hrs by SRB assay; conditions: OVCAR-5, 48 h, read-out: GI; outline: as §2
[25] = test system: SK-MEL-28; experiment: Cytotoxicity against human SK-MEL-28 cells at 10^-6 M after 48 hrs by SRB assay; conditions: SK-MEL-28, 48 h, read-out: GI; outline: as §2
[26] = test system: NCI-H460; experiment: Cytotoxicity against human NCI-H460 cells at 10^-5 M after 48 hrs by SRB assay; conditions: NCI-H460, 48 h, read-out: GI; outline: as §3
[27] = test system: ACHN; experiment: Cytotoxicity against human ACHN cells at 10^-6 M after 48 hrs by SRB assay; conditions: read-out: GI; outline: as §1
[28] = test system: HL-60(TB); experiment: Cytotoxicity against human HL-60(TB) cells at 10^-5 M after 48 hrs by SRB assay; conditions: HL-60, 48 h, read-out: GI
Outline: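 NCI 60-human-tumour-cell-line screen run over a 5-log dose range (100, 10, 1, 0.1 and 0.01 µM). Cells were exposed to drug for 48 h. Growth was estimated by sulforhodamine B protein staining. Values are percent growth inhibition at each concentration, relative to untreated control cells.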

[29] = test system: ACHN; experiment: Cytotoxicity against human ACHN cells at 10^-5 M after 48 hrs by SRB assay; conditions: read-out: GI; outline: as §1
[30] = test system: DU-145; experiment: Cytotoxicity against human DU145 cells at 10^-6 M after 48 hrs by SRB assay; conditions: DU-145, 48 h, read-out: GI; outline: as §1
[31] = test system: SN12C; experiment: Cytotoxicity against human SN12C cells at 10^-5 M after 48 hrs by SRB assay; conditions: read-out: GI
[32] = test system: SN12C; experiment: Cytotoxicity against human SN12C cells at 10^-6 M after 48 hrs by SRB assay; conditions: read-out: GI
[33] = test system: HOP-62; experiment: Cytotoxicity against human HOP62 cells at 10^-6 M after 48 hrs by SRB assay; conditions: HOP-62, 48 h, read-out: GI; outline: as §1
[34] = test system: IGROV-1; experiment: Cytotoxicity against human IGROV1 cells at 10^-6 M after 48 hrs by SRB assay; conditions: IGROV-1, 48 h, read-out: GI; outline: as §3
[35] = test system: PC-3; experiment: Cytotoxicity against human PC3 cells at 10^-5 M after 48 hrs by SRB assay; conditions: PC-3, 48 h, read-out: GI; outline: as §2
[36] = test system: PC-3; experiment: Cytotoxicity against human PC3 cells at 10^-6 M after 48 hrs by SRB assay; conditions: PC-3, 48 h, read-out: GI; outline: as §2
[37] = test system: BT-549; experiment: Cytotoxicity against human BT549 cells at 10^-6 M after 48 hrs by SRB assay; conditions: BT-549, 48 h, read-out: GI; outline: as §1

In the case of `C#CCN(Cc1nc2cc(C(F)(F)F)ccc2nc1-c1ccccc1)c1ccc(C)cc1`, the inhibition of growth at 10 µM [1] is reported as under 40%, the inhibition of growth at 1 µM [2] is reported as under 40% and the inhibition of growth at 1 µM [3] is reported as 41%. The inhibition of growth at 10 µM [4] was 76%, the inhibition of growth at 10 µM [5] was 71% and the inhibition of growth at 10 µM [6] was under 40%. The inhibition of growth at 1 µM [7] was under 40%, the inhibition of growth at 1 µM [8] was 62% and the inhibition of growth at 1 µM [9] was under 40%. The inhibition of growth at 10 µM [10] was 85%, the inhibition of growth at 1 µM [11] was 109% and the inhibition of growth at 10 µM [12] was 112%. The inhibition of growth at 10 µM [13] was 72%, the inhibition of growth at 10 µM [14] was 78% and the inhibition of growth at 1 µM [15] was 62%. For the same compound, the inhibition of growth at 10 µM [16] was 62%, the inhibition of growth at 1 µM [17] was under 40% and the inhibition of growth at 1 µM [18] was under 40%. For the same compound, the inhibition of growth at 10 µM [19] was 55%, the inhibition of growth at 10 µM [20] was 88% and the inhibition of growth at 10 µM [21] was 116%. It also gave an inhibition of growth at 10 µM [22] of 164%, an inhibition of growth at 10 µM [23] of 92% and an inhibition of growth at 1 µM [24] of under 40%. It also gave an inhibition of growth at 1 µM [25] of under 40%, an inhibition of growth at 10 µM [26] of 75% and an inhibition of growth at 1 µM [27] of under 40%. The inhibition of growth at 10 µM [28] was 85%, the inhibition of growth at 10 µM [29] was 95% and the inhibition of growth at 1 µM [30] was under 40%. The inhibition of growth at 10 µM [31] was 80%, the inhibition of growth at 1 µM [32] was under 40% and the inhibition of growth at 1 µM [33] was 56%. For the same compound, the inhibition of growth at 1 µM [34] was under 40%, the inhibition of growth at 10 µM [35] was under 40% and the inhibition of growth at 1 µM [36] was under 40%. The inhibition of growth at 1 µM [37] was under 40%.
Work on `CCN(Cc1nc2cc(C(F)(F)F)ccc2nc1-c1ccccc1)c1ccc(OC)c(OC)c1` yielded an inhibition of growth at 10 µM [1] of 146%, an inhibition of growth at 1 µM [2] of under 40% and an inhibition of growth at 1 µM [3] of under 40%. The inhibition of growth at 10 µM [4] was 28%, the inhibition of growth at 10 µM [5] was under 40% and the inhibition of growth at 10 µM [6] was 33%. For the same compound, the inhibition of growth at 1 µM [7] was under 40%, the inhibition of growth at 1 µM [8] was 25% and the inhibition of growth at 1 µM [9] was under 40%. For the same compound, the inhibition of growth at 10 µM [10] was 62%, the inhibition of growth at 1 µM [11] was under 40% and the inhibition of growth at 10 µM [12] was under 40%. It also gave an inhibition of growth at 10 µM [13] of 15%, an inhibition of growth at 10 µM [14] of 24% and an inhibition of growth at 1 µM [15] of under 40%. The inhibition of growth at 10 µM [16] was under 40%, the inhibition of growth at 1 µM [17] was under 40% and the inhibition of growth at 1 µM [18] was under 40%. The inhibition of growth at 10 µM [19] was 79%, the inhibition of growth at 10 µM [20] was 43% and the inhibition of growth at 10 µM [21] was 63%. It also gave an inhibition of growth at 10 µM [22] of under 40%, an inhibition of growth at 10 µM [23] of under 40% and an inhibition of growth at 1 µM [24] of under 40%. For the same compound, the inhibition of growth at 1 µM [25] was under 40%, the inhibition of growth at 10 µM [26] was 25% and the inhibition of growth at 1 µM [27] was under 40%. For the same compound, the inhibition of growth at 10 µM [28] was 83%, the inhibition of growth at 10 µM [29] was 25% and the inhibition of growth at 1 µM [30] was under 40%. For the same compound, the inhibition of growth at 10 µM [31] was 21%, the inhibition of growth at 1 µM [32] was under 40% and the inhibition of growth at 1 µM [33] was under 40%. It also gave an inhibition of growth at 1 µM [34] of under 40%, an inhibition of growth at 10 µM [35] of 56% and an inhibition of growth at 1 µM [36] of 13%. It also gave an inhibition of growth at 1 µM [37] of under 40%.

Source: ChEMBL document CHEMBL3120154, “2-[N-Alkyl(R-phenyl)-aminomethyl]-3-phenyl-7-trifluoromethylquinoxalines as anticancer agents inhibitors of folate enzymes” (Eur J Med Chem, 2014)
